Test results published in ChEMBL document CHEMBL4411275, “Design, synthesis and biological evaluation of quinoline-indole derivatives as anti-tubulin agents targeting the colchicine binding site” (Eur J Med Chem, 2019).

Columns and labels:
[1] = Drug resistance index, ratio of IC50 for taxol-resistant human A549/TR cells to IC50 for human A549 cells; type: functional
How it was run: (§1)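 Resistant and parental sensitive lines exposed to a range of compound concentrations in medium with 0.1% DMSO for 72 h at 37 °C, 5% CO2, after 24 h pre-culture. MTT added for 4 h, absorbance read at 490 nm. IC50 from dose-response curves, at least three independent experiments. DRI = IC50 resistant / IC50 parental.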

[2] = tested on: K562/VCR; assay: Antiproliferative activity against human VCR-resistant K562/VCR cells after 72 hrs by MTT assay; type: functional, cell-based
How it was run: (§2)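 Cells preincubated 24 h at 37 °C, 5% CO₂. Compounds added at several concentrations in medium with 0.1% DMSO for 72 h. MTT (5 mg/mL in PBS) then added for 4 h, and optical density read at 490 nm. IC50 taken from dose-response curves; mean ± SD of at least three independent experiments.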

[3] = tested on: HUVEC; assay: Anti-migratory activity in HUVEC after 24 hrs by inverted microscopic analysis; type: functional, cell-based; conditions: Homo sapiens
How it was run: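 Scratch wound made in monolayers with a 200 μL pipette tip, then washed twice with PBS. Medium with 1, 2 or 4 nM compound added. Phase-contrast images taken at 0 h and 24 h, and the migration distance into the wound measured manually.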

[4] = tested on: HCT-8; assay: Antiproliferative activity against human HCT8 cells after 72 hrs by MTT assay; type: functional, cell-based; conditions: HCT-8, 72 h; how it was run: as §2
[5] = tested on: MDA-MB-231; assay: Antiproliferative activity against human MDA-MB-231 cells after 72 hrs by MTT assay; type: functional, cell-based; conditions: MDA-MB-231, 72 h; how it was run: as §2
[6] = biological target: Tubulin (Homo sapiens) (UniProt P68371+Q9H4B7+P0DPH7+P68366+Q13509+Q71U36+P04350+Q3ZCM7+P07437+P68363+Q9BQE3+Q6PEY2+Q13885+Q9BVA1+Q9BUF5); assay: Induction of microtubule disruption in human K562 cells after 24 hrs by DAPI staining-based fluorescence assay; type: cell-based
How it was run: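 K562 cells exposed 24 h to 1, 2 or 4 nM compound or 0.1% DMSO. Fixed in 4% paraformaldehyde and blocked 20 min with goat serum at room temperature. Incubated with anti-α-tubulin monoclonal antibody for 2 h at 37 °C, then fluorescent antibody, with DAPI nuclear counterstain. Imaged by confocal microscopy.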

[7] = tested on: H22 (Mus musculus); assay: Antitumor activity against mouse H22 cells xenografted in ICR mouse assessed as reduction in tumor weight at 10 mg/kg/day, iv for 21 days relative to control; set-up: scale not given: the % may be the effect or the level left
[8] = tested on: K562; assay: Cell cycle arrest in human K562 cells assessed as accumulation of cells at G1 phase at 2 nM after 48 hrs by propidium iodide staining-based flow cytometric analysis (reference value: 69.57%); type: functional
[9] = tested on: A549; assay: Antiproliferative activity against human A549 cells after 72 hrs by MTT assay; type: functional, cell-based; conditions: A549, 72 h; how it was run: as §2
[10] = tested on: K562; assay: Induction of mitochondrial membrane potential loss in human K562 cells assessed as collapsed mitochondrial membrane at 1 nM after 48 hrs by JC-1 dye-based flow cytometric analysis (RVB = 6.17%)
[11] = tested on: K562; assay: Induction of mitochondrial membrane potential loss in human K562 cells assessed as collapsed mitochondrial membrane at 4 nM after 48 hrs by JC-1 dye-based flow cytometric analysis (RVB = 6.17%)
[12] = tested on: K562; assay: Cell cycle arrest in human K562 cells assessed as accumulation of cells at G2 phase at 2 nM after 48 hrs by propidium iodide staining-based flow cytometric analysis (reference value: 10.51%); type: functional
[13] = tested on: HUVEC; assay: Anti-vascular activity in HUVEC assessed as inhibition of tube formation after 6 hrs by inverted microscopic analysis; type: functional, cell-based; conditions: Homo sapiens
How it was run: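 Matrigel thawed overnight at 4 °C and polymerised at 37 °C for 30 min. HUVECs in DMEM seeded at 50,000 cells/well, then exposed to 1, 2 or 4 nM compound or vehicle for 6 h at 37 °C. Capillary-like tubes photographed under an inverted microscope.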

[14] = biological target: Tubulin (Sus scrofa, UniProt P02554+P02550); assay: Inhibition of porcine brain tubulin polymerization preincubated for 30 mins and measured every 2 mins for 60 mins by spectrophotometric analysis
[15] = tested on: K562; assay: Cell cycle arrest in human K562 cells assessed as accumulation of cells at S phase at 2 nM after 48 hrs by propidium iodide staining-based flow cytometric analysis (reference value: 19.93%); type: functional
[16] = tested on: K562; assay: Antiproliferative activity against human K562 cells after 72 hrs by MTT assay; type: functional, cell-based; conditions: K562, 72 h; how it was run: as §2
[17] = tested on: K562; assay: Induction of mitochondrial membrane potential loss in human K562 cells assessed as intact mitochondrial membrane at 4 nM after 48 hrs by JC-1 dye-based flow cytometric analysis (RVB = 93.17%)
[18] = tested on: K562; assay: Cell cycle arrest in human K562 cells assessed as accumulation of cells at G2 phase at 4 nM after 48 hrs by propidium iodide staining-based flow cytometric analysis (reference value: 10.51%); type: functional
[19] = tested on: Bel-7402; assay: Antiproliferative activity against human Bel7402 cells after 72 hrs by MTT assay; type: functional, cell-based; conditions: Bel-7402, 72 h; how it was run: as §2
[20] = Drug resistance index, ratio of IC50 for taxol-resistant human HCT8/T cells to IC50 for human HCT8 cells; type: functional; how it was run: as §1
[21] = tested on: K562; assay: Cell cycle arrest in human K562 cells assessed as accumulation of cells at G1 phase at 4 nM after 48 hrs by propidium iodide staining-based flow cytometric analysis (reference value: 69.57%); type: functional
[22] = tested on: K562; assay: Cell cycle arrest in human K562 cells assessed as accumulation of cells at G1 phase at 1 nM after 48 hrs by propidium iodide staining-based flow cytometric analysis (reference value: 69.57%); type: functional
[23] = tested on: H22 (Mus musculus); assay: Antitumor activity against mouse H22 cells xenografted in ICR mouse assessed as reduction in tumor weight at 20 mg/kg/day, iv for 21 days relative to control; set-up: scale not given: the % may be the effect or the level left
[24] = tested on: HepG2; assay: Antiproliferative activity against human HepG2 cells after 72 hrs by MTT assay; type: functional, cell-based; conditions: HepG2, 72 h; how it was run: as §2
[25] = Drug resistance index, ratio of IC50 for VCR-resistant human K562/VCR cells to IC50 for human K562 cells; type: functional
[26] = tested on: K562; assay: Induction of mitochondrial membrane potential loss in human K562 cells assessed as intact mitochondrial membrane at 1 nM after 48 hrs by JC-1 dye-based flow cytometric analysis (RVB = 93.17%)
[27] = Antiproliferative activity against human taxol-resistant HCT8/T cells after 72 hrs by MTT assay; type: functional; conditions: HCT-8, 72 h; how it was run: as §2
[28] = Antiproliferative activity against human ADR-resistant Bel7402/ADR cells after 72 hrs by MTT assay; type: functional; conditions: Bel-7402, 72 h; how it was run: as §2
[29] = tested on: K562; assay: Induction of apoptosis in human K562 cells at 1 nM after 48 hrs by Annexin-V/propidium iodide staining-based flow cytometric analysis (reference value: 5.96%)

IC50 [2]: 31 nM
IC50 [4]: 7 nM
IC50 [5]: 6 nM
Activity [6]: Dose-dependent effect
IC50 [9]: 9 nM
IC50 [14]: 2.09 µM
IC50 [16]: 2 nM
IC50 [19]: 10 nM
IC50 [24]: 6 nM
SMILES: C=C(c1ccc2c(ccn2CO)c1)c1cc(C)nc2ccccc12
Ratio IC50 [1]: 13.2
Activity [3]: Dose-dependent effect
Activity [7]: 48.8%
Activity [8]: 50.63%
Activity [10]: 28.99%
Activity [11]: 73.55%
Activity [12]: 16.16%
Activity [13]: Dose-dependent effect
Activity [15]: 33.21%
Activity [17]: 26.27%
Activity [18]: 23.21%
Ratio IC50 [20]: 12.6
Activity [21]: 45.79%
Activity [22]: 60.18%
Activity [23]: 57.3%
Ratio IC50 [25]: 15.5
Activity [26]: 70.66%
IC50 [27]: 88 nM
IC50 [28]: 61 nM
Activity [29]: 25.7%
